Compound activity as filed in PubChem.
The list is not random: actives were taken first. Their share in the collection is about 6.1%.
Measles CPE – protection of cells from measles virus. Measles virus-infected cells, CPE protection, absorbance. protection (pct of control), % at 4 µM. 1.5% of 140,000 active. AID 841; in the data active = protection mostly above about 24%, no sharp cut-off; inactive = mostly below about 26%
WT yeast gro inh – growth inhibition of WT yeast, mitochondrial fusion screen; 2.1% of 190,000 active; mitochondrial fusion phenotypic screen, WT strain; inhibition, % at 10 µM; in the data active = inhibition above about 58%; tested in S. cerevisiae
BB579 growth dn – reduces growth of yeast BB579 in restrictive medium | S. cerevisiae BB579 growth, OD615, 48 h | inhibition, % at 10 µM | 0.51% of 140,000 active;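 active = inhibition above a set limit, 3 SD over the mean compound inhibition, cut at about 44% in these data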
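Detection: OD615 turbidity measurement; Material: Saccharomyces cerevisiae DeaD strain BB579, replicative lifespan model yeast; Timing: 48 h exposure, 30 °C; Doses: single 10 µM dose; Medium: CSMM-D restrictive synthetic medium containing dextrose (glucose); Controls: amphotericin B at 10 µg/mL as positive control.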
DAT uptake mod – human DAT dopamine uptake with cocaine, either direction. Q01959. LLC-PK1 hDAT cells, [14C]-dopamine uptake with cocaine IC80; actives deviate in either direction. B-score at 10 µM. 1.3% of 110,000 active. AID 449768;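 active = Z score or B-score, a plate-position-corrected score, falls beyond the plate's 99.7% confidence bounds, in either direction; inactive = both scores lie inside the 99.7% bounds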;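 note: scored against the spread of the other compound wells on the same plate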
Target sequence (Q01959 whole entry, looked up): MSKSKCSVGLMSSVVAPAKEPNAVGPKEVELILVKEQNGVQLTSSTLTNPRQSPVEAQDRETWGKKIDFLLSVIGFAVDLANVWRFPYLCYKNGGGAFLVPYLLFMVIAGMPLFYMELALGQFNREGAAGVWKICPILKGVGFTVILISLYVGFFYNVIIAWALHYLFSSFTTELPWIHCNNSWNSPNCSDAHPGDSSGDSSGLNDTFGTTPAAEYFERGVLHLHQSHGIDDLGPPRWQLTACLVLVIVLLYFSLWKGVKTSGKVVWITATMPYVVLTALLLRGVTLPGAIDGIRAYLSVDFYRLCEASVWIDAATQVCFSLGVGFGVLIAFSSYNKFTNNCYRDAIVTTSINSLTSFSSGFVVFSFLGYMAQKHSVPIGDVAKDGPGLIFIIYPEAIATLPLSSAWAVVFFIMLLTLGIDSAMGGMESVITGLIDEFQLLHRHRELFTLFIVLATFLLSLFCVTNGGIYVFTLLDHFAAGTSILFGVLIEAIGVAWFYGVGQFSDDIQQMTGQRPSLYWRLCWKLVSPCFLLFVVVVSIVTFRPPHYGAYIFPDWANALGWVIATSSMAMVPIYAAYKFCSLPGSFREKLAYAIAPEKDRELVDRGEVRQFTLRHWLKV
Yeast life ext – yeast lifespan extension; S. cerevisiae growth with nicotinamide, OD615; deaD strain in restrictive glucose medium; inhibition of the nicotinamide effect, % at 10 µM; 0.68% of 130,000 active;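 active = inhibition above a set limit, placed 3 SD over the median of all compounds, cut at about 26% in these data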;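 note: 0% = nicotinamide-treated wells and 100% = cells grown without nicotinamide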
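System: DeaD-strain S. cerevisiae / Buffer or medium: CSMM-D, restrictive glucose (dextrose) synthetic minimal medium / Probe or stimulus: nicotinamide, 1.5 mM, co-present with compound / Compound: one concentration, 10 µM, DMSO 0.25% / Incubation: 48 h compound exposure at 30 °C, humidified / Technique: optical density (absorbance) at 615 nm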
RAM network inh – blocks the yeast RAM network; S. cerevisiae dse1pr::URA3 reporter, 5-FOA growth OD615, 2 d; analog-sensitive cbk1-as2 kinase mutant strain; inhibition, % at 50 µM; 1.8% of 190,000 active; AID 868;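 active = inhibition above a set limit, 3 SD over mean compound inhibition, cut at about 8.4% in these data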;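 note: 0% = DMSO-only wells with no growth and 100% = 10 µM 1-NA-PP1 full growth; inhibition rescues growth on 5-FOA so higher OD means more RAM inhibition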
* hit, by the source's call; . = not tested or not shown.

SMILES	Measles CPE	WT yeast gro inh	BB579 growth dn	DAT uptake mod	Yeast life ext	RAM network inh
O=C1Nc2ccc(NS(=O)(=O)c3cccs3)c3cccc1c23	44*	-13	-23	.	-4	3
Cn1c(NCCCO)nc2c(c1=O)C1(CCCCC1)Cc1ccccc1-2	4	60*	-28	1.4	-11	1
CCCCC(=Nc1ccc(N)cc1)C1=C(O)C(C(=O)OC)C(C)(C)CC1=O (stereo unspecified)	17	15	-62	0.74	72*	-1
CCC(=O)NC(=S)Nc1ccc(NC(=O)COc2ccc([N+](=O)[O-])cc2)cc1	.	-6	.	.	.	2
COc1ccc(NC(=O)Cc2coc3cc(C)ccc23)cn1	.	-2	.	.	.	5
CC1=NNC(=O)C1CCC(=O)N/N=C/C(Br)=C/c1ccccc1 (stereo unspecified)	7	3	-1	.	35*	-1
COc1cc(/C=C(\C#N)c2ccccn2)ccc1OCC(=O)Nc1ccc(Br)cc1	4	2	-18	.	1	3
CCCCCCn1nc(C(=O)Nc2nc3c(s2)CCCC3)c2ccccc2c1=O	9	36	-18	.	3	11*
Cc1ccc(Cn2nnnc2CN2CCC(NC(=O)c3ccc(Br)cc3)CC2)cc1	26	-1	-49	0.15	.	1
CN(C)CCCN1c2ccccc2Sc2ccc(Cl)cc21	10	45	7	1.4	2	-1
C=CCn1c(O)c(C(CC)=NCCN2CCOCC2)c(=O)[nH]c1=O	3	6	20	0.0062	37*	1
Cc1ccc(S(=O)(=O)NCCSc2nnnn2-c2ccccc2)cc1	11	14	-8	1.1	.	2
CCCc1nnc(NC(=O)c2c(O)c3cccc4c3n(c2=O)CC4)s1	.	.	.	0.37	.	.
O=C(NCc1ccco1)c1ccc(COc2cccc3ccccc23)cc1	19	0	-4	.	-1	8
Cc1ccc2nsnc2c1S(=O)(=O)N1CCN(CCc2ccccc2)CC1	45	-6	-36	4.3*	7	2
NNC(=O)Nc1cccc(C(F)(F)F)c1	.	-1	.	.	.	-1
Cc1ccc(C)c(C(=O)Cn2ncc(Cl)c(Cl)c2=O)c1	22	.	-35	.	8	2
Cc1ccc2nc(-c3ccc(NS(=O)(=O)c4ccccc4)cc3)sc2c1	21	11	-31	.	0	3
COc1ccc([C@@H]2[C@@H](C(=O)C(C)(C)C)N3N=Cc4ccccc4[C@@H]3C23C(=O)OC(C)(C)OC3=O)cc1OC	3	0	-3	.	23	0
O=C(NCc1ccc(F)cc1)c1ccccc1OCc1ccccc1	7	14	0	.	-4	10*
CCCn1c(SCC(=O)Nc2ccc(S(=O)(=O)N(C)C)cc2)n[nH]c1=O	.	8	.	.	.	-1
CSC(=NC#N)N1CCN(c2ccc([N+](=O)[O-])cc2)CC1	.	0	.	.	.	2
CC(=Nc1ccccc1)C1=C(O)COC1=O	4	-4	1	-0.33	-6	3
O=C(NC(=S)N1CCN(Cc2ccc3c(c2)OCO3)CC1)c1ccc(Cl)cc1	17	62*	-42	.	2	-1
O=C1C2C3C=CC(C3)C2C(=O)N1/N=C/c1ccc(-c2ccccc2[N+](=O)[O-])o1 (stereo unspecified)	11	-3	-7	.	-9	0
SMILES	Measles CPE	WT yeast gro inh	BB579 growth dn	DAT uptake mod	Yeast life ext	RAM network inh
CC(Sc1nnc(Cn2c(=O)sc3ccccc32)n1C)c1ccccc1 (stereo unspecified)	51*	8	-45	0.0014	-1	0
O=Nc1c2nc3ccccc3n(O)c-2c2ccccc12	17	.	64*	0.0095	-6	6
Cc1ccc(OCc2n[nH]c(=S)n2-c2ccccc2)cc1C	.	67*	.	.	.	1
CCO[C@@H]1OC(C(=O)NC2CC2)=C[C@H](c2ccccc2)[C@H]1CCCO	.	6	.	-0.15	.	1
C/C(N)=C(/C#N)C(=O)COC(=O)c1cc(S(=O)(=O)N2CCCCC2)ccc1C	6	95*	-28	.	-20	2
[O-]c1c[n+](-c2ccc(-[n+]3cc([O-])on3)cc2)no1	.	-20	.	.	.	2
